ROMK primary – modulates human ROMK potassium channel activity | P48048 | Tet-inducible ROMK, thallium flux fluorescence; actives lie on both sides | B-score at 10 µM | 2% of 130,000 active | AID 1918;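 active = signal ratio slope over the read window, or its plate-corrected B-score, at least 3 SD from the plate mean, either direction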;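 note: B-score of the F/F0 ratio slope over 7 to 12 s after thallium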
Target sequence (P48048 whole entry, looked up): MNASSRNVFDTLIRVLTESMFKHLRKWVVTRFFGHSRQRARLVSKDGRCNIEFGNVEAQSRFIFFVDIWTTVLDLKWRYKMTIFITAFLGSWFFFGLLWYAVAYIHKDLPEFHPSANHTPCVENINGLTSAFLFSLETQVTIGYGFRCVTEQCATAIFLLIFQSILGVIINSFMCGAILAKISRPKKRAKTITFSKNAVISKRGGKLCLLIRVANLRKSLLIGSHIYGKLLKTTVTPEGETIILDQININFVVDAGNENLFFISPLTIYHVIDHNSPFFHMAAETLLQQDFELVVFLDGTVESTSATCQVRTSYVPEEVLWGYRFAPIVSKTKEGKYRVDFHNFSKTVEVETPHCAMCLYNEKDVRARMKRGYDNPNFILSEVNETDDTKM
RBBP9 inh – human RBBP9 hydrolase inhibition; recombinant RBBP9, FP-Rh probe fluorescence polarization; O75884; inhibition, % at 7.94 µM; 0.2% of 220,000 active;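 active = inhibition above the campaign mean of all tested compounds plus 3 SD, cut at about 14% in these data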
Target sequence (O75884 whole entry, looked up): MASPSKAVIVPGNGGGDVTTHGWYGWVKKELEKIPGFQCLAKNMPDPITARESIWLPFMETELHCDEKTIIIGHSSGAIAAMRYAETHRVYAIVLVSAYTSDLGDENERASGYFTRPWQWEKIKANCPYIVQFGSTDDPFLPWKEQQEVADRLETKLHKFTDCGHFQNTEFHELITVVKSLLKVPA
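system = RBBP9 protein | input = RBBP9 at 2.5 µM in dispensed solution, before mixing | measured by = fluorescence polarization (mP), excitation 525 nm, emission 598 nm | incubation = enzyme-compound preincubation 30 min, then probe labeling 45 min, 25 °C | buffer or medium = Tris-NaCl-Pluronic buffer, pH 8.0 | compound = single dose 7.94 µM | also added = FP-Rh probe, 375 nM dispensing solution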
14-3-3 Bad inh – disrupts binding of bovine 14-3-3 zeta to phospho-Bad peptide | P63103 | TR-FRET 14-3-3zeta/Dy647-pBad peptide displacement, 1 h | inhibition, % at 21.7 µM | 0.71% of 220,000 active | AID 781;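 active = inhibition above about 70%, limit read from the data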
WT yeast gro inh – growth inhibition of WT yeast, mitochondrial fusion screen | 2.1% of 190,000 active | mitochondrial fusion phenotypic screen, WT strain | inhibition, % at 10 µM; in the data active = inhibition above about 58%; tested in S. cerevisiae
p47phox inh – inhibitors of human p47phox binding. p47phox/p22phox peptide binding, fluorescence polarization, 2 h. inhibition, % at 24.7 µM. 0.53% of 220,000 active. AID 1274;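 active = inhibition above about 30%, limit read from the data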
KCC2 mod – modulates chloride dependent transport by human KCC2; Q9H2X9; KCC2 cells, thallium flux FluoZin-2 fluorescence; B-score of Tl+ flux slope (higher = more flux/activation; lower = inhibition) at 10 µM; 2.2% of 190,000 active;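 active = thallium flux slope and its plate-corrected score both differing from the plate sample mean at a set confidence after two filtering rounds, in either direction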;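 note: slope of fluorescence scaled to starting intensity during 10 to 20 s after thallium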
ROMK retest – confirmation of human ROMK potassium channel modulators; shares compounds with ROMK primary; ROMK thallium flux, fluorescence ratio; hits give low values; normalized thallium flux (F/F0 slope) at 10 µM; 54% of 3,000 active;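 active = Flux at 10 µM at least 3 SD below or above vehicle control mean in one or both replicates; inconclusive = no clear call, values can overlap the other calls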
Of the large screens only hits and unclear results are named; the others gave an inactive call (follow-up assays come after a bar, where shown). This is a sample that favours compounds with a hit; in the whole collection about 5.8% have one here.

CCOc1cc(C)c(S(=O)(=O)NC2CC(C)(C)NC(C)(C)C2)cc1C	ROMK primary -3.5 | ROMK retest 0.066
O=c1[nH]c2ccc(Cl)cc2c(=O)n1Cc1ccco1	none
C=CCOc1ccc(Br)cc1CNC(C)(C)C	none | ROMK retest inactive
CC1CCC(C(C)C)C(OC(=O)Cn2c(-c3ccc(F)cc3)[n+](C)c3ccccc32)C1 (stereo not drawn)	ROMK primary -5 | ROMK retest 0.047
O=C1NC(c2cccc([N+](=O)[O-])c2)Oc2ccccc21 (stereo not drawn)	none
CCOC(=O)c1c(CSC(=N)N)n(-c2ccc(C)cc2)c2cc(Br)c(OC(C)=O)cc12	p47phox inh 37 (no result: ROMK primary) | ROMK retest 0.045
CCOC(=O)C(=Cc1ccc(-n2cncn2)cc1)C(=O)OCC	ROMK primary -5.1 | ROMK retest 0.063
CC(C)c1nnc(NC(=O)c2ccc3c(c2)OCO3)s1	none
COc1ccc(CC(=O)NCCc2ccc(S(N)(=O)=O)cc2)cc1	ROMK primary 1.5 | ROMK retest inactive
Cc1nn(Cc2ccccc2)c(Cl)c1/C=C/C(=O)OC(C(=O)NC(N)=O)C(C)C (stereo not drawn)	none
Cc1ccsc1CN(C)Cc1nc(C2CC2)no1	none
O=C(NC(Nc1nc2ccc([N+](=O)[O-])cc2s1)(C(F)(F)F)C(F)(F)F)c1ccccc1Cl	none (no result: ROMK primary) | ROMK retest inconclusive
Cc1ccsc1/C=N/NC(=O)c1cc(-c2ccncc2)nc2ccccc12	ROMK primary 4.8 (no result: KCC2 mod) | ROMK retest inconclusive
C=CCN1C(=O)C(CC(=O)Nc2ccc(OCCC)cc2)N(CCCN2CCN(Cc3ccccc3)CC2)C1=S (stereo not drawn)	none
O=C(NNc1nc2ccccc2s1)c1ccccc1F	none (no result: ROMK primary)
CC1(C)CNC(=O)c2sc(NC(=O)c3ccccc3Cl)nc2C1	none | ROMK retest inactive
CN(c1ccccc1)S(=O)(=O)c1ccc(NC(=O)c2ccc(-c3ccccc3)cc2)cc1	none (no result: ROMK primary)
CCCCN(C)C(=O)c1ccc(S(=O)(=O)N2CCOCC2)cc1	none
Cc1occc1C(=O)Nc1ccc2c(c1)OCCO2	none (no result: ROMK primary) | ROMK retest inactive
Nc1nn(-c2ccccc2)c(N)c1N=Nc1cccc(F)c1	ROMK primary 3.4 (no result: WT yeast gro inh) | ROMK retest inactive
O=C(NN1C(=O)c2ccccc2C1=O)C1C2CCCCC21 (stereo not drawn)	none
O=C(COC(=O)CNC(=O)c1ccccc1F)Nc1cccnc1Cl	none
CNC(=O)c1nnn(Cc2ccccc2)c1NC(C)=O	none (no result: ROMK primary)
CN(CC(=O)Nc1cccc(F)c1)CC(=O)Nc1cccc(S(N)(=O)=O)c1	none (no result: ROMK primary, WT yeast gro inh)
Cc1nn(-c2ccccc2)c(N2CCCC2)c1/C=N/NC(=O)c1cccc(S(=O)(=O)Nc2ccc(Cl)cc2)c1	none (no result: ROMK primary) | ROMK retest inactive
O=C(/C=C/c1c(Cl)cccc1Cl)NCc1ccco1	ROMK primary 1.7 | ROMK retest inactive
COC(=O)C1=C(C)NC2=C(C1c1ccc(O)cc1)S(=O)(=O)c1ccccc12 (stereo not drawn)	none
O=C1C2CCCCN2C(=O)N1CCN1CCN(c2ccc([N+](=O)[O-])cc2)CC1 (stereo not drawn)	ROMK primary -2.83 (no result: KCC2 mod) | ROMK retest 0.0473
COc1ccc(CCNC(=O)c2ccco2)cc1OC	none
CCN1CCN(Cc2c(O)ccc3c2O/C(=C\c2ccc(C)cc2)C3=O)CC1	ROMK primary -5.7 | ROMK retest 0.04
CCN(CC)c1ccc(/C=N/O)cc1	none
c1ccc(Cn2c(-c3cncs3)nc3ccccc32)cc1	ROMK primary -2.5 | ROMK retest 0.06
CC(=O)C1=C(c2ccc(Br)cc2)C(=O)c2ccccc2C1=O	ROMK primary -4.7, WT yeast gro inh 93 | ROMK retest 0.052
CC1Cc2ccccc2N1S(=O)(=O)c1cccc(C(=O)NCCCn2ccnc2)c1 (stereo not drawn)	none
Cn1c(=O)[nH]c(=O)c2c1nc1n2CCCN1Cc1ccccc1	none (no result: ROMK primary, WT yeast gro inh)
COC(=O)C1=C(C)NC2=C(C(=O)CCC2)C1c1ccc(-c2ccsc2C(=O)OC)o1 (stereo not drawn)	none (no result: ROMK primary, WT yeast gro inh)
Cc1ccn2c(-c3csc(NCc4ccccc4)n3)c(C)nc2c1	ROMK primary -4.7 | ROMK retest 0.06
O=C(/C=C/c1ccncc1)c1ccc2c(c1)OCCO2	ROMK primary -2.7 | ROMK retest 0.053
COc1ccc(OCc2nnc(SCC(=O)N(C)Cc3ccccc3)n2N)cc1	none
COc1ccc(Oc2ccccc2C=O)cc1	none (no result: ROMK primary, KCC2 mod) | ROMK retest inconclusive
COCCNC(=S)N=Nc1c(O)[nH]c2ccc([N+](=O)[O-])cc12	none (no result: ROMK primary, WT yeast gro inh)
Cn1cnc([N+](=O)[O-])c1SCCO	none (no result: ROMK primary, WT yeast gro inh)
CCS(=O)(=O)c1ccc(N=Nc2ccc(O)c3ncccc23)c(OC)c1	none
CC(=O)Nc1cccc(Oc2ncnc3scc(-c4ccccc4)c23)c1	none (no result: ROMK primary) | ROMK retest 0.061
COc1ccccc1/C=N/NC(=O)CC(=O)Nc1ccc(Cl)c(Cl)c1	ROMK primary -3.8 | ROMK retest inactive
CCCCCc1ccc(OCCCC[n+]2ccc(C)cc2)c(CCCCC)c1	ROMK primary -5.6, WT yeast gro inh 98 | ROMK retest 0.047
N#CC1CCCc2c1[nH]c1ccc([N+](=O)[O-])cc21 (stereo not drawn)	none (no result: ROMK primary, WT yeast gro inh)
O=Cc1cccc(OC(=O)c2ccc(Cl)cc2Cl)c1	ROMK primary 3 (no result: KCC2 mod) | ROMK retest inactive
Cc1cc(/C=N/NC(=O)c2cccs2)c(C)n1-c1ccccc1	ROMK primary 3.8 | ROMK retest inactive
CCc1[nH]nc2c1C(c1ccsc1)C(C#N)=C(N)O2 (stereo not drawn)	ROMK primary -4.3 | ROMK retest 0.063
CC1CCc2c(sc(NC(=O)c3ccccc3C(=O)O)c2C#N)C1 (stereo not drawn)	none (no result: ROMK primary, KCC2 mod)
c1cc2c(cn1)cnc1cscc12	ROMK primary 2.6 | ROMK retest inactive
CCc1nnc(NS(=O)(=O)c2ccc(N=Cc3c(C)[nH]n(-c4ccc(Cl)cc4)c3=O)cc2)s1	none (no result: ROMK primary)
CCCCc1ccc(N/C(N)=N/c2nc(C)cc(C)n2)cc1	none (no result: ROMK primary, WT yeast gro inh) | ROMK retest 0.057
COc1ccc(NC(=O)CCN2CCN(S(=O)(=O)c3cc(Cl)ccc3OC)CC2)cc1	ROMK primary -3.3 (no result: KCC2 mod) | ROMK retest 0.061
CCOC(=O)N1CCN(C(=O)c2noc(C(C)C)c2[N+](=O)[O-])CC1	none | ROMK retest inactive
COc1ccc(C(CNC(=O)c2cccc(N(C)C)c2)N2CCCC2)cc1 (stereo not drawn)	none (no result: ROMK primary)

Compound activity deposited in PubChem BioAssay by several laboratories.
